Only a selection was taken, and hits are over-represented in it overall.
IDH1 mut inh: blocks human IDH1 R132H reductase activity | 70,000 compounds, 0.18% hits | AID 624101 | O75874 | inhibition, % at 10 µM | diaphorase/resazurin fluorescence, 60 min; in the data active = inhibition above about 34%; inconclusive = no clear call, values can overlap the other calls; inactive = below about 11%
Target sequence (O75874 whole entry R132H): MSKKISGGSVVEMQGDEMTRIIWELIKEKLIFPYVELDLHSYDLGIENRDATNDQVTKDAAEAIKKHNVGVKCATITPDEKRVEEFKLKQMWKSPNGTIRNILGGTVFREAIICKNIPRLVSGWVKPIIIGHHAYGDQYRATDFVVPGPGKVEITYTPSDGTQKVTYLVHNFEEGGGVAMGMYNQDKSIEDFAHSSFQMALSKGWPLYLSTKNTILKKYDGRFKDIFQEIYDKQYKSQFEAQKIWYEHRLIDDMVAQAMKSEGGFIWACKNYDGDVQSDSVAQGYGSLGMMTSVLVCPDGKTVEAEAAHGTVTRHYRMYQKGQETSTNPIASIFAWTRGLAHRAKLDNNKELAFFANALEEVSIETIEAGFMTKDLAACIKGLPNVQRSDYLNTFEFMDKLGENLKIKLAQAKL
T cruzi growth-1: inhibitors of T. cruzi proliferation; T. cruzi beta-gal in NIH3T3, GalScreen luminescence, 90 h; AID 624255; 77,000 compounds, 5.9% hits; inhibition, % at 8.34 µM;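 active = mean inhibition above about 93%, with at least 55% of replicates each passing it, limit read from the data, passing the limit was not always enough; inconclusive = only one of those two conditions holds; inactive = neither condition holds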
KDM4C inh: KDM4C (human) demethylase inhibition; AID 720574; Q9H3R0; inhibition, % at 12.5 µM; GST-KDM4C 2-372, H3K9me3 peptide, LANCE TR-FRET; 96,000 compounds, 0.15% hits;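 active = mean replicate inhibition above about 25%, with at least 55% of replicates also reaching it, limit read from the data, passing the limit was not always enough; inconclusive = only one of those two conditions met; inactive = neither condition met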
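Compound: one test concentration per compound; Material: GST-GASC-1 enzyme fragment 2-372; Amount: GASC-1 enzyme at 10 nM final in reaction; Also added: H3K9me3 peptide substrate, Fe(II), 2-oxoglutarate; Technique: LANCE TR-FRET; Times: 30 min demethylation and 1 h detection at room temperature.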
T cruzi growth-2: inhibitors of T. cruzi proliferation; shares compounds with T cruzi growth-1; T. cruzi beta-gal in NIH3T3, GalScreen luminescence, 90 h; inhibition, % at 8.35 µM; 5,600 compounds, 72% hits; AID 651739;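 active = mean replicate inhibition above about 95% and at least 55% of replicates individually reaching it, limit read from the data; inconclusive = only one of the two criteria is met; inactive = neither criterion is met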
T cruzi growth-3: inhibitors of T. cruzi proliferation; 5,600 compounds, 21% hits; inhibition, % at 2.09 µM; T. cruzi beta-gal in NIH3T3, GalScreen luminescence, 90 h; AID 651740; shares compounds with T cruzi growth-1;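 active = mean inhibition above about 95%, with at least 55% of replicates also reaching it, limit read from the data; inconclusive = meets just one of the two conditions; inactive = meets neither condition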
NIH3T3 tox: cytotoxicity in mouse NIH/3T3 fibroblasts | AID 651742 | cytotoxicity (signal decrease), % at 8.35 µM | shares compounds with T cruzi growth-1 | NIH/3T3 viability, CellTiter-Glo ATP luminescence, 90 h | 5,600 compounds, 14% hits;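 active = mean signal decrease across replicates above about 35% based on untreated-well scatter, with enough replicates individually passing, limit read from the data; inconclusive = no rule stated though some were filed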
3T3 cytotox 2: kills mouse NIH/3T3 fibroblasts. 5,600 compounds, 56% hits. AID 651744. NIH/3T3 viability, CellTiter-Glo ATP luminescence, 90 h. shares compounds with T cruzi growth-1. inhibition, % at 24.9 µM;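 active = mean loss of cell viability signal at or above a set limit, and enough replicates individually reaching it; inconclusive = meets only the mean limit or only the replicate share; inactive = meets neither condition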
A number is an active result; . = inactive; ? = inconclusive; / = not tested or not shown.

SMILES	IDH1 mut inh	T cruzi growth-1	KDM4C inh	T cruzi growth-2	T cruzi growth-3	NIH3T3 tox	3T3 cytotox 2
C[C@@H]1CCCCO[C@H](CN(C)S(=O)(=O)c2ccc(F)cc2)[C@H](C)CN([C@H](C)CO)C(=O)c2cc(NC(=O)CCC(F)(F)F)ccc2O1	/	.	.	/	/	/	/
C[C@@H]1CN([C@H](C)CO)C(=O)c2cc(C#CC3CCCC3)cnc2O[C@H]1CN(C)C(=O)Nc1ccccc1	/	99	.	104	.	.	.
Cc1noc(C)c1S(=O)(=O)Nc1ccc2c(c1)C(=O)N([C@@H](C)CO)C[C@H](C)[C@@H](CN(C)C(=O)CCCN(C)C)OCCCC[C@H](C)O2	/	.	.	/	/	/	/
CNC[C@@H]1Oc2ccc(NS(=O)(=O)c3cn(C)cn3)cc2CC(=O)N([C@H](C)CO)C[C@@H]1C	.	98	.	/	/	/	/
C[C@@H]1CN([C@@H](C)CO)C(=O)c2cccc(NS(C)(=O)=O)c2O[C@@H]1CN(C)C(=O)NC1CCCCC1	.	/	.	/	/	/	/
Cc1ccccc1S(=O)(=O)N[C@@H]1CC[C@H](CCn2cc(-c3ccccc3)nn2)O[C@@H]1CO	.	.	.	/	/	/	/
C[C@H](CO)N1C[C@H](C)[C@H](CN(C)Cc2ccc(C(=O)Nc3ccccc3N)cc2)Oc2ccc(N(C)C)cc2CC1=O	.	.	.	/	/	/	/
COc1ccc(S(=O)(=O)N(C)C[C@H]2OCCCC[C@@H](C)Oc3ccc(NS(=O)(=O)c4ccccc4)cc3C(=O)N([C@@H](C)CO)C[C@H]2C)cc1	.	107	.	?	.	.	.
CN(C)C(=O)c1ccc(-c2ccc([C@@H]3[C@H]4CN(C(=O)C5CC5)CCCCN4[C@H]3CO)cc2)cc1	/	.	.	/	/	/	/
N#C[C@@H]1[C@@H](c2ccc(-c3ccccc3F)cc2)[C@H](CO)N1C(=O)C1CC1	/	.	.	/	/	/	/
CC(=O)Nc1ccc(NC(=O)CSc2nccc(=O)[nH]2)cc1	.	/	/	/	/	/	/
O=S(=O)(c1ccccc1F)N1CC[C@@H]2[C@@H](CO)Nc3ccc(-c4cccc(F)c4)cc3[C@@H]21	/	.	.	/	/	/	/
C[C@H]1CCCCO[C@H](CN(C)C(=O)Nc2ccc(C(F)(F)F)cc2)[C@@H](C)CN([C@@H](C)CO)C(=O)c2cc(NC(=O)NC3CCCCC3)ccc2O1	.	109.4	.	97.4	106.9	.	.
C[C@@H]1CN([C@H](C)CO)C(=O)c2cc(NC(=O)Nc3ccc(F)cc3)ccc2O[C@H]1CN(C)Cc1ccncc1	/	.	.	/	/	/	/
CC(C)C#Cc1ccc2c(c1)O[C@@H](CN(C)C(=O)c1ccccc1)[C@@H](C)CN([C@@H](C)CO)S2(=O)=O	.	.	.	/	/	/	/
O=C(C[C@@H]1C[C@H]2c3cc(NS(=O)(=O)c4ccc(F)cc4)ccc3O[C@H]2[C@H](CO)O1)N1CCc2ccccc2C1	.	?	.	.	.	.	.
Cc1ccccc1-c1ccc([C@H]2[C@@H](CO)N3CCCCN(C(=O)Nc4ccc(F)cc4)C[C@@H]23)cc1	/	104	.	107	.	.	56
Cc1ccccc1S(=O)(=O)N1CC[C@@H]2[C@H]1c1cc(-c3cccc(C#N)c3)ccc1N[C@@H]2CO	/	.	.	/	/	/	/
C[C@@H]1CN([C@@H](C)CO)C(=O)c2cc(NS(=O)(=O)c3ccc(F)cc3)ccc2O[C@H]1CN(C)Cc1ccc(Cl)c(Cl)c1	.	?	.	105	.	.	104
CC(C)C#Cc1ccc2c(c1)O[C@@H](CN(C)C(=O)c1cccc(F)c1)[C@H](C)CN([C@@H](C)CO)S2(=O)=O	.	107	.	110	.	.	60
N#C[C@@H]1[C@@H](c2ccc(-c3ccccc3)cc2)[C@H](CO)N1C(=O)Cc1ccccc1	/	.	.	/	/	/	/
CCC(=O)N(C)C[C@H]1Oc2cc(C#CC3CCCCC3)ccc2S(=O)(=O)N([C@@H](C)CO)C[C@@H]1C	.	.	.	/	/	/	/
CC(C)NC(=O)Nc1ccc2c(c1)C(=O)N([C@@H](C)CO)C[C@H](C)[C@H](CN(C)Cc1ccc(C(=O)O)cc1)OCCCC[C@H](C)O2	.	.	.	/	/	/	/
C[C@H]1CN([C@@H](C)CO)C(=O)c2cc(NS(=O)(=O)c3ccc(Cl)cc3)ccc2O[C@@H]1CN(C)Cc1ccc(Cl)c(Cl)c1	.	.	.	/	/	/	/
C[C@@H]1CN([C@@H](C)CO)C(=O)c2cc(NC(=O)c3ccncc3)ccc2O[C@@H](C)CCCCO[C@@H]1CN(C)Cc1ccc(C(=O)O)cc1	.	.	.	/	/	/	/
SMILES	IDH1 mut inh	T cruzi growth-1	KDM4C inh	T cruzi growth-2	T cruzi growth-3	NIH3T3 tox	3T3 cytotox 2
C[C@@H]1CCCCO[C@@H](CN(C)S(=O)(=O)c2cn(C)cn2)[C@@H](C)CN([C@@H](C)CO)C(=O)c2cc(NC(=O)Nc3cccc4ccccc34)ccc2O1	.	.	.	/	/	/	/
CCc1cnc(N2[C@H](C#N)[C@@H](c3ccc(C#Cc4ccccc4F)cc3)[C@H]2CO)s1	/	111	.	103	101	.	28
Cc1ccc(-c2cnc3c(c2)C(=O)N([C@@H](C)CO)C[C@H](C)[C@@H](CN(C)Cc2ccccc2F)O3)cc1	.	115	.	.	.	.	.
C[C@H]1CN([C@@H](C)CO)S(=O)(=O)c2ccc(C#Cc3cccc(F)c3)cc2O[C@H]1CN(C)C	.	.	.	/	/	/	/
Cc1cc(C)c(S(=O)(=O)Nc2c(C)[nH]c(=O)[nH]c2=O)c(C)c1	.	/	/	/	/	/	/
CCCNC(=O)N[C@H]1C=C[C@@H](CC(=O)NCCc2ccccc2)O[C@@H]1CO	.	.	.	/	/	/	/
Cc1ccccc1-c1ccc([C@H]2[C@@H](CO)N3CCCCN(C(=O)Nc4ccc(F)cc4)C[C@H]23)cc1	/	101	.	98	?	94	103
O=C(N[C@@H]1C=C[C@H](CC(=O)N2CCOCC2)O[C@@H]1CO)c1ccc2c(c1)OCO2	.	.	.	/	/	/	/
COc1ccc(C)cc1CN1CCC(CNC(=O)Nc2cc(Cl)ccc2C)CC1	.	/	/	/	/	/	/
C[C@H]1CCCCO[C@@H](CN(C)C(=O)Nc2ccc3c(c2)OCO3)[C@@H](C)CN([C@@H](C)CO)C(=O)c2cc(NC(=O)Nc3ccc(F)cc3)ccc2O1	/	103	.	106	.	.	.
Cc1cccc(OCC(O)CNC(C)(C)CO)c1C (centres undefined)	.	/	/	/	/	/	/

Compound activity as filed in PubChem.
